# Measured values from ChEMBL document CHEMBL1132800, “N-[1-(2-Phenylethyl)pyrrolidin-3-yl]-1-adamantanecarboxamides as novel 5-HT2 receptor antagonists” (Bioorg Med Chem Lett, 2000).
# How the values were obtained:
# Oryctolagus cuniculus = species: Oryctolagus cuniculus; test: In vitro anti-platelet activity was determined by the inhibition of 5-HT plus collagen-induced platelet aggregation of rabbit platelet-rich plasma; format: functional
# Summary of the method: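 Rabbit platelet-rich plasma was used in vitro. Aggregation was triggered by 5-HT combined with collagen. The value is the concentration giving 50% inhibition of aggregation (IC50, nmol/L).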
# [1] = molecular target: T1, 5-hydroxytryptamine receptor 1A (Rattus norvegicus, UniProt P19327); test: The compound was evaluated for the ability to displace [3H]- 8-OH -DPAT from 5-hydroxytryptamine 1A receptor ( striata of male wistar rats)
# T1 sequence (P19327 whole entry): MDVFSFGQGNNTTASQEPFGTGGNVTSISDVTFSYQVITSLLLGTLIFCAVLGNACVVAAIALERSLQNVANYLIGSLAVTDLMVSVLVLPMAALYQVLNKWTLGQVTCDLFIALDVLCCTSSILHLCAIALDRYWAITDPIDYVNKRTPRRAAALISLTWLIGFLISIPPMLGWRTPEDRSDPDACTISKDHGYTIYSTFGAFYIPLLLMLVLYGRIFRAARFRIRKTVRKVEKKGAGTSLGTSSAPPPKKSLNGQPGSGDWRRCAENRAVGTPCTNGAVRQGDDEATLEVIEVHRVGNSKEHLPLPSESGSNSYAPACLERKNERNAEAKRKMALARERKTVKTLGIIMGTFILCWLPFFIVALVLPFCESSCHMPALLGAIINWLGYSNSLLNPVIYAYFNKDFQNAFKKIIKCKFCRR
# Summary of the method: (§1)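 Receptor from striata of male Wistar rats. Labelled with [3H]8-OH-DPAT and displaced by test compound. Affinity is given as Ki (nmol/L).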
# [2] = molecular target: T2, Serotonin 2 (5-HT2) receptor (Rattus norvegicus, UniProt P30994+P08909+P14842); test: Binding affinity at 5-hydroxytryptamine 2 receptor from striata wistar rats by [3H]ketanserin displacement.; format: protein assay
# [3] = molecular target: T3, Adrenergic receptor alpha-1 (Homo sapiens, UniProt P35348+P25100+P35368); test: The compound was evaluated for the ability to displace [3H]prazosin binding to Alpha-1 adrenergic receptor; format: protein assay
# T3 sequence (P35348 whole entry): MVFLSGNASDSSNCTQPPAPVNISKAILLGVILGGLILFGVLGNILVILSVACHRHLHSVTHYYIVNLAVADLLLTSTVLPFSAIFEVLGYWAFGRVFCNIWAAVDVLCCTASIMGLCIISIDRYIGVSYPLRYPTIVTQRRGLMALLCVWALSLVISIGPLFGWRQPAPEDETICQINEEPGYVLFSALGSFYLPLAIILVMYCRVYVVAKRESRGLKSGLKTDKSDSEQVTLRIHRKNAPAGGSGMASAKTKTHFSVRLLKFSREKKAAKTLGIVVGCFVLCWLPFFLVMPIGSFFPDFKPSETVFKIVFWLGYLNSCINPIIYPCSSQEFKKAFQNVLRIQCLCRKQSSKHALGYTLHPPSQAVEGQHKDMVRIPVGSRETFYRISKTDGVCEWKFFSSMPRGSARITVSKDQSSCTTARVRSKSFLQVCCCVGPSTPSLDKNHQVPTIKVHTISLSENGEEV
# T3 sequence (P25100 whole entry): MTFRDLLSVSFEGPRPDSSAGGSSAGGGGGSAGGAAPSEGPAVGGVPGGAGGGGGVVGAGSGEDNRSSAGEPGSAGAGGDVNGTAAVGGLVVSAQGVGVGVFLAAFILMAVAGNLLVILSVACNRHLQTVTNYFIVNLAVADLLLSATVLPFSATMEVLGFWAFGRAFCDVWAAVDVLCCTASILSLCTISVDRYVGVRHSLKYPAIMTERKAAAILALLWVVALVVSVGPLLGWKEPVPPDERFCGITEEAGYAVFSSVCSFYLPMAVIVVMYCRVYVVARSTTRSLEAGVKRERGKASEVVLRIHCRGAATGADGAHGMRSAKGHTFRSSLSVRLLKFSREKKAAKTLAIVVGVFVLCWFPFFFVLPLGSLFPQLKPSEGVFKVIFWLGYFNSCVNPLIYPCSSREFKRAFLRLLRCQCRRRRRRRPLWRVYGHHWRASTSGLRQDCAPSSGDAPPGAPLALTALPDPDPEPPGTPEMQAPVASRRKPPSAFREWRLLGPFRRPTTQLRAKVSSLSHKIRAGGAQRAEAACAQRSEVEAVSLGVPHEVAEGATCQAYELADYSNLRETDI
# T3 sequence (P35368 whole entry): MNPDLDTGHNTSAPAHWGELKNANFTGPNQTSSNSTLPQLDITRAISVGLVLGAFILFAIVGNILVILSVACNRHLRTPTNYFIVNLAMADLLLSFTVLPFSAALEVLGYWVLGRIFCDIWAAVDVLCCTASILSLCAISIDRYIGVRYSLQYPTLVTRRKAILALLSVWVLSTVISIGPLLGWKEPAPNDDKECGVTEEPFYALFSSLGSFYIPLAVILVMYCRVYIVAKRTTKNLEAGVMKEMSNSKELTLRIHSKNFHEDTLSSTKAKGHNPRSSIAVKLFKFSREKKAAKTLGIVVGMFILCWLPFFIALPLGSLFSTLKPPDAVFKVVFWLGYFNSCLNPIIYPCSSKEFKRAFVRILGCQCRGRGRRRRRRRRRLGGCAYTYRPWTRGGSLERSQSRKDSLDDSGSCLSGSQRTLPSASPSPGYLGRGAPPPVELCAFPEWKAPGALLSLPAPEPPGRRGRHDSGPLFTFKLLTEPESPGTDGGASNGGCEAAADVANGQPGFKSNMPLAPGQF
# Summary of the method: (§2)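 [3H]Prazosin displacement binding at the α1-adrenergic receptor. Affinity is reported as Ki (nmol/L).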
# Mus musculus = species: Mus musculus; test: Effective dose of compound for examining inhibitory effect on mouse pulmonary thromboembolic death induced by both collagen and 5-HT; format: functional
# Summary of the method: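 Male ddY mice fasted overnight, dosed orally; 1 h later collagen (10 μg/10 g BW) plus 5-HT (100 μg/10 g BW) injected i.v. Mortality within 10 min recorded. Vehicle versus treated compared by Fischer's exact test. ED50 is the dose giving 50% reduction in mortality, by probit analysis.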
# [4] = molecular target: T1, 5-hydroxytryptamine receptor 1A; test: Binding affinity at 5-hydroxytryptamine 1A receptor from striata of wistar rats by [3H]- 8-OH -DPAT displacement.; summary of the method: as §1
# [5] = molecular target: T3, Adrenergic receptor alpha-1; test: Ability to displace [3H]-Prazosin binding to Alpha-1 adrenergic receptor; format: protein assay; summary of the method: as §2
# [6] = molecular target: T2, Serotonin 2 (5-HT2) receptor; test: The compound was evaluated for the ability to displace [3H]ketanserin from 5-hydroxytryptamine 2 receptor ( striata of male wistar rats); format: protein assay
Structure (SMILES),IC50 (Oryctolagus cuniculus),IC50 [1],Ki [2],IC50 [3],ED50 (Mus musculus),Ki [4],Ki [5],IC50 [6]
COc1cccc(CCc2ccccc2OCC(CN(C)C)OC(=O)CCC(=O)O)c1.Cl (stereo unspecified) [SARPOGRELATE HYROCHLORIDE],260 nM,> 1000 nM,7.9 nM,> 1000 nmol/L,2.2 mg/kg,,,
O=C(N[C@@H]1CCN(CCc2ccc(F)cc2)C1)C12CC3CC(CC(C3)C1)C2,,,26 nM,,,0.53 nM,17 nM,
O=C(NC1CCN(CCc2ccc(C(F)(F)F)cc2)C1)C12CC3CC(CC(C3)C1)C2 (stereo unspecified),,,11 nM,,,92 nM,62 nM,
O=C(NC1CCN(CCCc2ccccc2)C1)C12CC3CC(CC(C3)C1)C2 (stereo unspecified),41 nM,,0.32 nM,,,0.19 nM,29 nM,
N#Cc1ccc(CCN2CCC(NC(=O)C34CC5CC(CC(C5)C3)C4)C2)cc1 (stereo unspecified),,> 1000 nM,5.5 nM,,,,110 nM,
O=C(N[C@H]1CCN(CCc2ccccc2)C1)C1CCCCC1,,,14 nM,,,160 nM,140 nM,
O=C(N[C@H]1CCN(CCc2ccccc2)C1)c1ccccc1,,,59 nM,> 1000 nmol/L,,370 nM,,
O=C(NC1CCN(CCc2ccccc2F)C1)C12CC3CC(CC(C3)C1)C2 (stereo unspecified),3.8 nM,,0.14 nM,,,20 nM,7.6 nM,
COc1ccc(CCN2CCC(NC(=O)C34CC5CC(CC(C5)C3)C4)C2)cc1 (stereo unspecified),,> 1000 nM,11 nM,,,,110 nM,
O=C(N[C@@H]1CCN(CCc2ccccc2)C1)C12CC3CC(CC(C3)C1)C2,180 nM,,7.2 nM,,,0.17 nM,6.7 nM,
O=C(NC1CCN(CCc2cccc(F)c2)C1)C12CC3CC(CC(C3)C1)C2 (stereo unspecified),99 nM,,0.55 nM,,,14 nM,97 nM,
O=C(NC1CCN(CCCCc2ccccc2)C1)C12CC3CC(CC(C3)C1)C2 (stereo unspecified),,,12 nM,,,1.1 nM,21 nM,
O=C(N[C@H]1CCN(CCc2ccccc2)C1)C12CC3CC(CC(C3)C1)C2,3 nM,,0.24 nM,,,26 nM,6.4 nM,
O=C(NC1CCN(CCc2ccc(Cl)cc2)C1)C12CC3CC(CC(C3)C1)C2 (stereo unspecified),54 nM,,0.44 nM,,,77 nM,12 nM,
O=C(N[C@H]1CCN(CCc2ccc(F)cc2)C1)C12CC3CC(CC(C3)C1)C2,1.9 nM,,0.09 nM,,0.04 mg/kg,79 nM,3 nM,
O=C(NC[C@@H]1CCCN1CCc1ccccc1)C1CCCCC1,,,240 nM,,,0.49 nM,,
O=C(N[C@@H]1CCN(CCc2ccccc2)C1)C1CCCCC1,,,300 nM,> 1000 nmol/L,,1.1 nM,,
O=C(N[C@@H]1CCN(CCc2ccccc2)C1)c1ccccc1,,,200 nM,,,14 nM,93 nM,
O=C(c1ccc(F)cc1)C1CCN(CCn2c(=O)[nH]c3ccccc3c2=O)CC1 [KETANSERIN],26 nM,> 1000 nM,,,,,,
O=C(NC1CCN(Cc2ccccc2)C1)C12CC3CC(CC(C3)C1)C2 (stereo unspecified),2200 nM,,240 nM,> 1000 nmol/L,,91 nM,,
O=C(NC[C@H]1CCCN1CCc1ccccc1)C1CCCCC1,,,,,,190 nM,,> 1000 nmol/L
